Measurements published in PMC9827282 (RSC Advances, 2023).
Where two headings read alike, the source gives them in different places.

Key:
[1] = biological target: T1, XO (isolated from bovine milk) (Bos taurus, UniProt P80457); experiment: Fluorescence titrations; type: binding; conditions: for Kd: binding constant K
In short: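 Intrinsic fluorescence of bovine milk XO (0.16 U mL−1) titrated with test compound at 0–26.7 μM, at 298, 304 and 310 K. Excitation 280 nm, emission 300–500 nm, slit 5.0 nm. Mixtures equilibrated 30 min before reading. Compound-only control at each concentration; PBS blank for background correction. Final DMSO below 1%.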

[2] = biological target: T1, XO (isolated from bovine milk); experiment: Enzyme kinetic studies; type: biochemical
In short: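 Bovine milk XO. Reversibility: xanthine held at 0.25 mM, XO varied 0.03–0.15 U mL−1 (five levels), test compound at 0, 10, 20 and 30 μM, velocity plotted against [XO]. Inhibition type: XO 0.025 U mL−1, xanthine 0.0625–0.1875 mM, same compound levels. Lineweaver–Burk double-reciprocal analysis, with linear secondary replots of slope and Y-intercept against [compound].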

[3] = biological target: T1, XO (isolated from bovine milk); experiment: Fourier translation infrared spectroscopy, secondary structure of XO; conditions: XO 0.5 U mL^−1 with AUR
In short: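 FT-IR of bovine milk XO (0.5 U mL−1), alone and with test compound (200 μM), at room temperature. Spectra collected over 1800–1400 cm−1 at 4 cm−1 resolution, 128 scans co-added, background subtracted. Secondary-structure fractions quantified by split-peak fitting of the amide I band (1600–1700 cm−1).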

[4] = biological target: T1, XO (isolated from bovine milk); experiment: XO inhibition assay; type: biochemical
[5] = test system: XO; conditions: cited from earlier work
[6] = 298, 304 and 310 K (taken as constant)

T1 sequence (P80457 whole entry): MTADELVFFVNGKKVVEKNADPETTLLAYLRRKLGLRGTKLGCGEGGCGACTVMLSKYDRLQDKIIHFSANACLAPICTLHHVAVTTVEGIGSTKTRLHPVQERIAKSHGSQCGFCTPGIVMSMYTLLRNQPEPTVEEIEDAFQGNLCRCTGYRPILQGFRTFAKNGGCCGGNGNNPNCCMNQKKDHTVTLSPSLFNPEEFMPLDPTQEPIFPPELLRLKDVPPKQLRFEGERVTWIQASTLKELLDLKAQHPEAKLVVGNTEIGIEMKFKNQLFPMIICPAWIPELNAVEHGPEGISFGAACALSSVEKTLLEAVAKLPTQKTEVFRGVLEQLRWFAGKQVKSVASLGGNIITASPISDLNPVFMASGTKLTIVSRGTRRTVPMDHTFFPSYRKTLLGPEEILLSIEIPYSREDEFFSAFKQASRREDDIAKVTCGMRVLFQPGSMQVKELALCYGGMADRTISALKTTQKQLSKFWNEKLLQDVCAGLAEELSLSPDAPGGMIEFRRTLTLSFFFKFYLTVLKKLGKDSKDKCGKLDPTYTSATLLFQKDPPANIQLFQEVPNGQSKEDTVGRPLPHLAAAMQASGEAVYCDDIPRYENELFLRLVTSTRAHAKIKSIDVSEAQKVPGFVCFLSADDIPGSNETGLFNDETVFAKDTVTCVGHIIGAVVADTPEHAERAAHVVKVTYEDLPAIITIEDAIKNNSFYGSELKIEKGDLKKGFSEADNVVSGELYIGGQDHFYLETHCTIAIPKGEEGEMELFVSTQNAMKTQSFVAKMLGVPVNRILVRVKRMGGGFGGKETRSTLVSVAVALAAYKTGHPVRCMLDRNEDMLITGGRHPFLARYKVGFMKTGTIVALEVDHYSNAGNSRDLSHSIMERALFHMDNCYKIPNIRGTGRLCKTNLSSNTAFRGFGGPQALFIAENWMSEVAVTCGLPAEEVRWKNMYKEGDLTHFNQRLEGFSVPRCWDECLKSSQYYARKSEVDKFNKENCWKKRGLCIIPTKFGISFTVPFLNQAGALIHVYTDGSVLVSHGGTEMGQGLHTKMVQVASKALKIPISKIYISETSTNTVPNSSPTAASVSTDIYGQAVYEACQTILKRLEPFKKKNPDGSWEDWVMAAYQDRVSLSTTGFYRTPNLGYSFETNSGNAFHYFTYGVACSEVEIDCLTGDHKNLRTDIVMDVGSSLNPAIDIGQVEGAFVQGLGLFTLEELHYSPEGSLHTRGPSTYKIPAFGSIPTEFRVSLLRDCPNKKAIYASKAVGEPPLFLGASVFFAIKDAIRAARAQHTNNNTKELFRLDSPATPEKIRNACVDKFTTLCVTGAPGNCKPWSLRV

O=C1/C(=C/c2ccc(O)c(O)c2)Oc2cc(O)cc(O)c21 [AUR, Aureusidin]
fluorescence quenching mechanism [1]: static quenching process
ΔH [1, 6]: 3.1 kcal/mol
ΔS [1, 6]: 121.95 J mol^−1 K^−1
lg K ([1]; 298 K): 4.096
number of binding sites n ([1]; 298 K): 0.977
quenching constant Ksv ([1]; 298 K): 16190 L/mol
lg K ([1]; 304 K): 4.155
number of binding sites n ([1]; 304 K): 0.993
quenching constant Ksv ([1]; 304 K): 15450 L/mol
ΔG ([1]; 304 K): -8.858 kcal/mol
lg K ([1]; 310 K): 4.184
number of binding sites n ([1]; 310 K): 1.006
quenching constant Ksv ([1]; 310 K): 14370 L/mol
ΔG ([1]; 310 K): -9.032 kcal/mol
Kd ([1]; 298 K): 80.2 µM
Kd ([1]; 304 K): 70 µM
Kd ([1]; 310 K): 65.4 µM
Ki [2]: 1.8 µM
ratio (α) of Kis to Ki [2]: 0.31
inhibition type ([2]; Lineweaver–Burk plot, XO 0.025 U mL^−1, AUR 0–30 μM): mixed-type (competitive and noncompetitive)
uncompetitive inhibition constant (Kis) ([2]; binding to XO–xanthine complex): 0.56 µM
inhibition reversibility ([2]; plots of v vs [XO], AUR 0–30 μM, xanthine 0.25 mM): reversible
β-Sheet content of XO ([3]; free XO 17.50): 12.07%
β-Turn content of XO ([3]; free XO 40.37): 23.31%
α-Helix and random structure content of XO ([3]; free XO 42.13): 64.62%
IC50 [4]: 7.62 ± 0.401 µM

O=c1c(O)c(-c2ccc(O)c(O)c2)oc2cc(O)cc(O)c12 [Quercetin, quercetin]
inhibition type [5]: mixed-type
IC50 ([5]; ref 18 (Zhang et al.)): 2.74 ± 0.04 µM

O=C1/C(=C/c2ccc(O)c(O)c2)Oc2cc(O)ccc21 [sulfuretin]
IC50 ([5]; ref 24 (Muzychka et al.)): 3.1 ± 0.38 µM
